Laboratory results: ChEMBL document CHEMBL1138172, “Selective irreversible inhibition of fructose 1,6-bisphosphate aldolase from Trypanosoma brucei” (J Med Chem, 2006)
Activity calls are given as the source filed them. The rule behind the calls is not given here.

How the values were obtained:
[1] = target: T1, Fructose-bisphosphate aldolase, glycosomal (Trypanosoma brucei brucei) (UniProt P07752); experiment: Protection of inhibitory activity by DHAP against Trypanosoma brucei aldolase at 1 mM after 15 min; design: scale not given: the % may be the effect or the level left
T1 sequence (whole entry): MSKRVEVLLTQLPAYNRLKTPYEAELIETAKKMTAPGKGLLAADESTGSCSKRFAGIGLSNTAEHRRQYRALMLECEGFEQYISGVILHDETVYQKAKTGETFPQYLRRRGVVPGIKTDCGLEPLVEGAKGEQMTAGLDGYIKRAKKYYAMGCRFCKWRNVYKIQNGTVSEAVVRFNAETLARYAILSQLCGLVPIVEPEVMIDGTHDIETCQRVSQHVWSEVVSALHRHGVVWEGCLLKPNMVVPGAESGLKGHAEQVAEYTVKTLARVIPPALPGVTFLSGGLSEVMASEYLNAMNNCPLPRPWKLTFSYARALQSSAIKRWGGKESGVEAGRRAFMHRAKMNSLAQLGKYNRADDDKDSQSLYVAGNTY

[2] = target: T1, Fructose-bisphosphate aldolase, glycosomal (Trypanosoma brucei brucei); experiment: Residual activity against Trypanosoma brucei class1 Aldolase at 100 uM after 15 min
How it was run: (§1)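 Aldolases from different sources, including mammalian (human liver) and protozoan parasite enzymes, were each incubated at 0.2 mg/mL with the inhibitor at 100 µM. Residual enzyme activity was then measured.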

[3] = target: T1, Fructose-bisphosphate aldolase, glycosomal (Trypanosoma brucei brucei); experiment: Residual activity against Trypanosoma brucei class1 Aldolase at 0.5 mM after 15 min
[4] = target: T1, Fructose-bisphosphate aldolase, glycosomal (Trypanosoma brucei brucei); experiment: Residual activity against Trypanosoma brucei class1 Aldolase at 0.5 mM after 5 min
[5] = target: Fructose-bisphosphate aldolase B (Homo sapiens) (UniProt P05062); experiment: Residual activity against human liver class1 Aldolase at 100 uM after 15 min
Fructose-bisphosphate aldolase B (Homo sapiens), sequence (P05062 whole entry, looked up): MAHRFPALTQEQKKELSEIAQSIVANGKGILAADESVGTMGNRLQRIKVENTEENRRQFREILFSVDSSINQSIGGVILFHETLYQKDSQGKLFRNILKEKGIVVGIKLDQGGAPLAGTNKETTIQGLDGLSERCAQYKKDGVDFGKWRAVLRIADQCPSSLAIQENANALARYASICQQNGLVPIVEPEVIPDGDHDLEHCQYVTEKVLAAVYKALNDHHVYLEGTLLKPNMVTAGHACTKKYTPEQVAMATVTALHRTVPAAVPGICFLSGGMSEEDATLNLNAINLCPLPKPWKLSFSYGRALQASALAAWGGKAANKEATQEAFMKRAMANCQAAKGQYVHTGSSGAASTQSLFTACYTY

[6] = target: T2, Fructose-bisphosphate aldolase, glycosomal (Trypanosoma brucei brucei, UniProt P07752); experiment: Inhibition of Trypanosoma brucei class1 Aldolase
T2 sequence (P07752 whole entry): T1 sequence (whole entry)

[7] = target: T1, Fructose-bisphosphate aldolase, glycosomal (Trypanosoma brucei brucei); experiment: Protection of inhibitory activity by FBP against Trypanosoma brucei aldolase at 10 mM after 5 min; design: scale not given: the % may be the effect or the level left
[8] = target: T3, Fructose-bisphosphate aldolase A (Oryctolagus cuniculus) (UniProt P00883); experiment: Residual activity against rabbit muscle class1 Aldolase at 0.1 mM after 5 min; conditions: Muscle tissue
T3 sequence (whole entry): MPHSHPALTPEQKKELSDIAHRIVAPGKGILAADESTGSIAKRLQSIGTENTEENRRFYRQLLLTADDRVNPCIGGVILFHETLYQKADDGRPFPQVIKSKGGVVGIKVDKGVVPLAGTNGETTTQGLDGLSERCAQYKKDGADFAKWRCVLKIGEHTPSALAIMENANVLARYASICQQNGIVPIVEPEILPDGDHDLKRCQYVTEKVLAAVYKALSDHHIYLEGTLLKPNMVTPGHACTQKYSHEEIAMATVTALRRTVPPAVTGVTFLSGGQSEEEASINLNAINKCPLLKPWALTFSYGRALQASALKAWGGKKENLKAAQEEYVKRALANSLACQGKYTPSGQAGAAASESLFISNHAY

[9] = target: T1, Fructose-bisphosphate aldolase, glycosomal (Trypanosoma brucei brucei); experiment: Residual activity against Trypanosoma brucei class1 Aldolase at 0.02 mM after 5 min
[10] = target: T1, Fructose-bisphosphate aldolase, glycosomal (Trypanosoma brucei brucei); experiment: Protection of inhibitory activity by DHAP against Trypanosoma brucei aldolase at 0.25 mM after 5 min; design: scale not given: the % may be the effect or the level left
[11] = target: T1, Fructose-bisphosphate aldolase, glycosomal (Trypanosoma brucei brucei); experiment: Protection of inhibitory activity by DHAP against Trypanosoma brucei aldolase at 0.25 mM after 15 min; design: scale not given: the % may be the effect or the level left
[12] = target: T1, Fructose-bisphosphate aldolase, glycosomal (Trypanosoma brucei brucei); experiment: Protection of inhibitory activity by FBP against Trypanosoma brucei aldolase at 10 mM after 15 min; design: scale not given: the % may be the effect or the level left
[13] = target: T1, Fructose-bisphosphate aldolase, glycosomal (Trypanosoma brucei brucei); experiment: Protection of inhibitory activity by DHAP against Trypanosoma brucei aldolase at 10 mM after 15 min; design: scale not given: the % may be the effect or the level left
[14] = target: T3, Fructose-bisphosphate aldolase A (Oryctolagus cuniculus); experiment: Residual activity against rabbit muscle class1 Aldolase at 0.1 mM after 15 min; conditions: Muscle tissue
[15] = target: T4, Aldolase (Plasmodium falciparum) (UniProt Q27744); experiment: Residual activity against Plasmodium falciparum class1 Aldolase at 100 uM after 15 min; how it was run: as §1
T4 sequence (whole entry): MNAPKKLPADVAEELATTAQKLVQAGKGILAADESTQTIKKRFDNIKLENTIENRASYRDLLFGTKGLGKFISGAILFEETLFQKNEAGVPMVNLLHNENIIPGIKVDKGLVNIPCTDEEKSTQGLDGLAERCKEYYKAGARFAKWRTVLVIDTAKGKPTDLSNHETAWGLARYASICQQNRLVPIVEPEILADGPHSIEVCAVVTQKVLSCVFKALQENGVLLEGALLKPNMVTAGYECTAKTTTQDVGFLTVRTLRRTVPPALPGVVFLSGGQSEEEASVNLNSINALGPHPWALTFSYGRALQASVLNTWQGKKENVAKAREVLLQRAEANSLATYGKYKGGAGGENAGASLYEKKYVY

[16] = target: T1, Fructose-bisphosphate aldolase, glycosomal (Trypanosoma brucei brucei); experiment: Protection of inhibitory activity by DHAP against Trypanosoma brucei aldolase at 0.5 mM after 15 min; design: scale not given: the % may be the effect or the level left
[17] = target: T1, Fructose-bisphosphate aldolase, glycosomal (Trypanosoma brucei brucei); experiment: Protection of inhibitory activity by HBP against Trypanosoma brucei aldolase at 1 mM after 5 min; design: scale not given: the % may be the effect or the level left
[18] = target: T1, Fructose-bisphosphate aldolase, glycosomal (Trypanosoma brucei brucei); experiment: Protection of inhibitory activity by NBP against Trypanosoma brucei aldolase at 1 mM after 15 min; design: scale not given: the % may be the effect or the level left
[19] = target: T1, Fructose-bisphosphate aldolase, glycosomal (Trypanosoma brucei brucei); experiment: Protection of inhibitory activity by FBP against Trypanosoma brucei aldolase at 1 mM after 5 min; design: scale not given: the % may be the effect or the level left
[20] = target: T1, Fructose-bisphosphate aldolase, glycosomal (Trypanosoma brucei brucei); experiment: Protection of inhibitory activity by DHAP against Trypanosoma brucei aldolase at 1 mM after 5 min; design: scale not given: the % may be the effect or the level left
[21] = target: T1, Fructose-bisphosphate aldolase, glycosomal (Trypanosoma brucei brucei); experiment: Residual activity against Trypanosoma brucei class1 Aldolase at 0.02 mM after 15 min
[22] = target: T1, Fructose-bisphosphate aldolase, glycosomal (Trypanosoma brucei brucei); experiment: Protection of inhibitory activity by FBP against Trypanosoma brucei aldolase at 1 mM after 15 min; design: scale not given: the % may be the effect or the level left
[23] = target: T1, Fructose-bisphosphate aldolase, glycosomal (Trypanosoma brucei brucei); experiment: Protection of inhibitory activity by HBP against Trypanosoma brucei aldolase at 1 mM after 15 min; design: scale not given: the % may be the effect or the level left
[24] = target: T1, Fructose-bisphosphate aldolase, glycosomal (Trypanosoma brucei brucei); experiment: Protection of inhibitory activity by HBP against Trypanosoma brucei aldolase at 0.1 mM after 5 min; design: scale not given: the % may be the effect or the level left
[25] = target: T3, Fructose-bisphosphate aldolase A (Oryctolagus cuniculus); experiment: Residual activity against rabbit muscle class1 Aldolase at 1 mM after 15 min; conditions: Muscle tissue
[26] = target: T1, Fructose-bisphosphate aldolase, glycosomal (Trypanosoma brucei brucei); experiment: Protection of inhibitory activity by DHAP against Trypanosoma brucei aldolase at 10 mM after 5 min; design: scale not given: the % may be the effect or the level left
[27] = target: T5, Fructose-1,6-bisphospate aldolase (Leishmania mexicana) (UniProt Q9U5N6); experiment: Residual activity against Leishmania mexicana class1 Aldolase at 100 uM after 15 min; how it was run: as §1
T5 sequence (whole entry): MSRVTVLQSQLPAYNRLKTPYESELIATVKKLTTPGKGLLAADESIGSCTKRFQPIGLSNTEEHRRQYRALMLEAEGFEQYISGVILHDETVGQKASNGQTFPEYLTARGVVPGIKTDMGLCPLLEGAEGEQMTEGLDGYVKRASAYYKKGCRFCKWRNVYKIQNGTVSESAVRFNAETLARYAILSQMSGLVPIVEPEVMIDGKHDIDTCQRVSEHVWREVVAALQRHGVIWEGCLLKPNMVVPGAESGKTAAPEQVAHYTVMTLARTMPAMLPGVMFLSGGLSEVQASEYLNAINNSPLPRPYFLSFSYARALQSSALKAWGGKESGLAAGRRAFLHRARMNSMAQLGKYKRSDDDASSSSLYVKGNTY

[28] = target: T3, Fructose-bisphosphate aldolase A (Oryctolagus cuniculus); experiment: Residual activity against rabbit muscle class1 Aldolase at 1 mM after 5 min; conditions: Muscle tissue
[29] = target: T1, Fructose-bisphosphate aldolase, glycosomal (Trypanosoma brucei brucei); experiment: Protection of inhibitory activity by HBP against Trypanosoma brucei aldolase at 0.1 mM after 15 min; design: scale not given: the % may be the effect or the level left
[30] = target: T1, Fructose-bisphosphate aldolase, glycosomal (Trypanosoma brucei brucei); experiment: Protection of inhibitory activity by NBP against Trypanosoma brucei aldolase at 1 mM after 5 min; design: scale not given: the % may be the effect or the level left
[31] = target: T1, Fructose-bisphosphate aldolase, glycosomal (Trypanosoma brucei brucei); experiment: Inhibitory activity against mutated recombinant Trypanosoma brucei aldolase K116M
[32] = target: T1, Fructose-bisphosphate aldolase, glycosomal (Trypanosoma brucei brucei); experiment: Protection of inhibitory activity by DHAP against Trypanosoma brucei aldolase at 0.5 mM after 5 min; design: scale not given: the % may be the effect or the level left

For `O=Cc1c(O)ccc2cc(OP(=O)(O)O)ccc12`, the Activity [1] was 52%, the Activity [2] was less than 0.5% and the Activity [3] was 0%. The Activity [4] was less than 20%, the Activity [5] was 100% and the Ki [6] was 23 µM. It also gave an Activity [7] of 100%, an Activity [8] of 100% and an Activity [9] of 75%. The Activity [10] was 56%, the Activity [11] was 48% and the Activity [12] was 89%. For the same compound, the Activity [13] was 70%, the Activity [14] was 100% and the Activity [15] was 30%. The Activity [16] was 44%, the Activity [17] was 100% and the Activity [18] was 100%. For the same compound, the Activity [19] was 80%, the Activity [20] was 60% and the Activity [21] was 50%. For the same compound, the Activity [22] was 51%, the Activity [23] was 100% and the Activity [24] was 100%. For the same compound, the Activity [25] was 80%, the Activity [26] was 80% and the Activity [27] was 15%. The Activity [28] was 80%, the Activity [29] was 100% and the Activity [30] was 100%. For the same compound, the inhibition [31] was “inactive” and the Activity [32] was 63%.
